Data on 24 compounds can be found in ChEMBL document CHEMBL1136377, “2,4-disubstituted pyrimidines: a novel class of KDR kinase inhibitors” (Bioorg Med Chem Lett, 2003).

Series [1] addresses T1, Vascular endothelial growth factor receptor 2 (Homo sapiens, UniProt P35968). The series can be described thus: Biochemical inhibition of phosphorylation of a poly-Glu/Tyr (4:1) peptide substrate by isolated vascular endothelial growth factor receptor 2 (cloned and expressed as a GST-fusion protein).
For series [2], the target named is T2, Vascular endothelial growth factor receptor (Homo sapiens, UniProt P17948+P35916+P35968). Briefly: Inhibition of VEGFstimulated mitogenesis in human umbilical vein endothelial cells. It is filed as functional, cell-based. To be noted: endothelial cell.
The target in series [3] is T2, Vascular endothelial growth factor receptor. The series can be described thus: Inhibition of VEGFstimulated mitogenesis in human umbilical vein endothelial cells. In kind it is functional, cell-based. The note with it: endothelial cell.
Series [4] addresses VEGF-receptor 2 and Fibroblast growth factor receptor 1 (Homo sapiens) (UniProt P35968+P11362). Briefly: Selectivity for VEGF-receptor 2 (KDR) over FGF-receptor 1. In kind it is protein assay.
In series [5] the target is VEGF-receptor 2 and Fibroblast growth factor receptor 2 (Homo sapiens) (UniProt P35968+P21802). The series can be described thus: Selectivity for VEGF-receptor 2 (KDR) over FGF-receptor 2. In kind it is protein assay.
In series [6] the target is Vascular endothelial growth factor receptor 1 and 2 (Flt-1 and KDR) (Homo sapiens) (UniProt P17948+P35968). Briefly: Selectivity for VEGF-receptor 2 (KDR) over VEGF-receptor 1 (FLT-1). It is filed as protein assay.
The target in series [7] is Vascular endothelial growth factor receptor 2 and 3 (KDR and Flt-4) (Homo sapiens) (UniProt P35916+P35968). The series can be described thus: Selectivity for VEGF-receptor 2 (KDR) over VEGF-receptor 3 (FLT-4). It is filed as protein assay.
Series [8] deals with VEGF-receptor 2 and PDGF-receptor beta (KDR and PDGFR beta) (Homo sapiens) (UniProt P09619+P35968). Briefly: Selectivity for VEGF-receptor 2 (KDR) over PDGF-receptor beta. In kind it is protein assay.
Series [9] has as its target VEGF-receptor 2 and tyrosine-protein kinase SRC (Homo sapiens) (UniProt P12931+P35968). Briefly: Selectivity for VEGF-receptor (KDR) over c-SRC. In kind it is protein assay.
The target in series [10] is T2, Vascular endothelial growth factor receptor. The series can be described thus: Inhibition of VEGF-stimulated mitogenesis in human umbilical vein endothelial cells at 500 nM. To be noted: Endothelial cell. In kind it is functional, cell-based.
Series [11] is described as follows: Volume distribution constant was determined. In kind it is ADME, organism-based, Canis lupus familiaris. The note with it: dog, in vivo; read-out: Vdss.
A short description of series [12]: Half life period was determined. In kind it is ADME, organism-based, Canis lupus familiaris. The note with it: dog, in vivo.
The nature of series [13]: Plasma clearance was determined. The note with it: dog. It is filed as ADME, organism-based, Canis lupus familiaris.
Series [14] is described as follows: Partition coefficient (logP). In kind it is physicochemical. To be noted: octanol/water. The gist of the method: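 Partition coefficient measured by HPLC analysis of an octanol/phosphate buffer (pH 7.4) system.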
For series [15], the target named is T1, Vascular endothelial growth factor receptor 2. The series can be described thus: Biochemical inhibition of phosphorylation of a poly-Glu/Tyr (4:1) peptide substrate by isolated vascular endothelial growth factor receptor 2 (cloned and expressed as a GST-fusion protein).

The structures appear in SMILES notation.

T1 sequence (P35968 whole entry, the tested form may be a part): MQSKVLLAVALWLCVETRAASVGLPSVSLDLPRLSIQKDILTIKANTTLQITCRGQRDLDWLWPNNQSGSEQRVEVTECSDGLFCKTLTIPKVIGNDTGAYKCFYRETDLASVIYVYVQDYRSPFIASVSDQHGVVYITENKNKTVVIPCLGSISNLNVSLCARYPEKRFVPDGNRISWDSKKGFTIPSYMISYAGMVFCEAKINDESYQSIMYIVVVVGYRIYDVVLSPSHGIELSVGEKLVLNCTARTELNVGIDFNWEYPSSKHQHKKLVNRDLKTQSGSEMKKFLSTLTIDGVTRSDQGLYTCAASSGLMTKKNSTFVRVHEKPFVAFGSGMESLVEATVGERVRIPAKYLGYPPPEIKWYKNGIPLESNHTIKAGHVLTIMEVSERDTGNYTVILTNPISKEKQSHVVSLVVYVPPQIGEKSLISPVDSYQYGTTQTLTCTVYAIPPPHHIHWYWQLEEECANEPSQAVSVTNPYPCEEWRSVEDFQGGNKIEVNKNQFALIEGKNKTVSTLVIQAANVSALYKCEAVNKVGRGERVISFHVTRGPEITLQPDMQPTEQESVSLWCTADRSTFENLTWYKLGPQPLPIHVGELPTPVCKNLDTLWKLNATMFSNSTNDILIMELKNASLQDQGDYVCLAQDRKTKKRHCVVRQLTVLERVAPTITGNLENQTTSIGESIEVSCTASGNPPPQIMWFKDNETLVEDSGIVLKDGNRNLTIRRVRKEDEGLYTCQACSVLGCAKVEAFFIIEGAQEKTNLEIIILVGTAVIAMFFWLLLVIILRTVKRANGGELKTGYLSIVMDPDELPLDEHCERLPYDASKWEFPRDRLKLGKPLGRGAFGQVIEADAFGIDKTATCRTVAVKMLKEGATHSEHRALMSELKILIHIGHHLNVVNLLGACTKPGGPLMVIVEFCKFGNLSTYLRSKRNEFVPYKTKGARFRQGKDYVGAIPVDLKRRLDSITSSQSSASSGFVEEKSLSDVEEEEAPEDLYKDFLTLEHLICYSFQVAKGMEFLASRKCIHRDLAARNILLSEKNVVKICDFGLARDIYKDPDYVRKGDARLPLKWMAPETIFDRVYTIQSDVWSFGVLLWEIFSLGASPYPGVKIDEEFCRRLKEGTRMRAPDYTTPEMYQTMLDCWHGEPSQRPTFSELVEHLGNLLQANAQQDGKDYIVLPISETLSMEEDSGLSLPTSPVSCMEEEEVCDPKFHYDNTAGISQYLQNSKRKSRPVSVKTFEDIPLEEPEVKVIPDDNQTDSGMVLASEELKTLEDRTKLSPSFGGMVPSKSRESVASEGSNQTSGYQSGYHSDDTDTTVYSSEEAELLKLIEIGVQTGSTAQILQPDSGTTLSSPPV
Vascular endothelial growth factor receptor 1 and 2 (Flt-1 and KDR) (Homo sapiens), sequence (P17948 whole entry, looked up): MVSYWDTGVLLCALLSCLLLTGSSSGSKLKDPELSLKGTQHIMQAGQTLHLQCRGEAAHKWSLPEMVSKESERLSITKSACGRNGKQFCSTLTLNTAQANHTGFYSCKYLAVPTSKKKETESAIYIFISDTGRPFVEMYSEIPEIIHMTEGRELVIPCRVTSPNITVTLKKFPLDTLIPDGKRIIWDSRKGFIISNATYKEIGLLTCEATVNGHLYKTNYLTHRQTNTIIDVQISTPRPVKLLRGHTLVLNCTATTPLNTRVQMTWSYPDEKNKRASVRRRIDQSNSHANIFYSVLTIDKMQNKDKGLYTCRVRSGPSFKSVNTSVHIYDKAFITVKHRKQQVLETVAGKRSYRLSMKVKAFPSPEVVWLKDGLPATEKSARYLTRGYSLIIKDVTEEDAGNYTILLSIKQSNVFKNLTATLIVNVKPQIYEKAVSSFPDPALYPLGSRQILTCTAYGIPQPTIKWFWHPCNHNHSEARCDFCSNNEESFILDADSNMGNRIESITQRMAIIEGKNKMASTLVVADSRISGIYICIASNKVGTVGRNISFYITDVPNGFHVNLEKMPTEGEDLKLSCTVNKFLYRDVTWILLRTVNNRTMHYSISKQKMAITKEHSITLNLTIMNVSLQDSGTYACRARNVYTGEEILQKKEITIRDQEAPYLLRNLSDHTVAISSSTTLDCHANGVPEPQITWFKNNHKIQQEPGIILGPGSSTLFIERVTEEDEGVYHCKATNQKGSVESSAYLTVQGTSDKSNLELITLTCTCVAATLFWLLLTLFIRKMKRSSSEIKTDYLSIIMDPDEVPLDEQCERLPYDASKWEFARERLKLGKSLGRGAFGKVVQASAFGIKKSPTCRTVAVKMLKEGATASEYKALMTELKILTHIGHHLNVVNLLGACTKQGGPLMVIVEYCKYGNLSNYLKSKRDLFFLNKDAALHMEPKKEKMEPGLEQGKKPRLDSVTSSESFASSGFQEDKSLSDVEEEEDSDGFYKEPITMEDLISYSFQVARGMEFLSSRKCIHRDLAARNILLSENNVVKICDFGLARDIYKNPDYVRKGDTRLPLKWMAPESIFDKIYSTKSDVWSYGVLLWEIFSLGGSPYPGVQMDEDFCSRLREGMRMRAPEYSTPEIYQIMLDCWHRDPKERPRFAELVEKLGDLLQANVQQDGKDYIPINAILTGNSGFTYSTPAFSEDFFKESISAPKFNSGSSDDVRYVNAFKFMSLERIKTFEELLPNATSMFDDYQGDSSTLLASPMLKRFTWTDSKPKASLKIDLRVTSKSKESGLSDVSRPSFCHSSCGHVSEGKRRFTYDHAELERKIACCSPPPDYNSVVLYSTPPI
Vascular endothelial growth factor receptor 1 and 2 (Flt-1 and KDR) (Homo sapiens), sequence (P35968 whole entry, looked up): as the sequence (P35968 whole entry, the tested form may be a part) above

Regarding `Clc1cc(Cl)cc(Nc2nccc(-n3ccnc3-c3ccccc3)n2)c1`, in [1], the IC50 was 26 nM.
As for `COc1cccc(Nc2nccc(-n3ccnc3-c3ccccc3)n2)c1`, the IC50 was found to be 88 nM in series [2] and 20 nM in series [1].
Regarding `Cc1ccccc1Nc1nccc(-n2ccnc2-c2ccccc2)n1`, 3080 nM corresponded to half-maximal inhibition in series [1] (IC50).
Take `FC(F)(F)c1cccc(Nc2nccc(-n3ccnc3-c3ccccc3)n2)c1`: the results for the IC50 in series [2] and in [1] were 303 nM and 10 nM, respectively.
Turning to `Cc1cccc(Nc2nccc(-n3ccnc3-c3ccccc3)n2)c1`, the IC50 in [3] stood at 151 nM; in [1], 18 nM. For the same compound, the Selectivity was found to be 1020 in series [4]; 686 in series [5]; 103 in series [6]; 13 in [7]; 22 in series [8]; 11 in [9].
Take `c1ccc(-c2nccn2-c2ccnc(Nc3ccccn3)n2)cc1`: in [1], the IC50 was found to be 6830 nM.
`c1ccc(Nc2nccc(-n3ccnc3-c3ccccc3)n2)cc1`: the inhibition in [10] was found to be 8%. Also, in series [1], the IC50 worked out at 105 nM. Moreover, the Selectivity in series [4] was determined as 295; in series [6], 13; in series [7], 5; in [9] it was 11.
Take `Cc1cc(Nc2nccc(-n3ccnc3-c3ccccc3)n2)cc(C(F)(F)F)c1`: the figures for the IC50 in [2] and in series [1] were 26 nM and 5 nM, respectively.
In series [1], `FC(F)(F)c1cc(Nc2nccc(-n3ccnc3-c3ccccc3)n2)cc(C(F)(F)F)c1` returned an IC50 of 77 nM.
Same read-out and setting: the value for `Clc1cccc(Nc2nccc(-n3ccnc3-c3ccccc3)n2)c1` was 25 nM.
In series [1], `COc1cc(Nc2nccc(-n3ccnc3-c3ccccc3)n2)cc(C(F)(F)F)c1` had an IC50 of 19000 nM.
In turn, `Cc1cc(C)cc(Nc2cc(-n3ccnc3-c3ccccc3)ncn2)c1` displayed an IC50 in [1] of 1810 nM.
`Cc1cc(C)cc(Nc2nccc(-n3cc(C)nc3-c3ccccc3)n2)c1`: in series [1], the IC50 was 450 nM.
`COc1cc(Nc2nccc(-n3ccnc3-c3ccccc3)n2)cc(OC)c1`: the IC50 amounted to 22 nM in series [2] and 5 nM in series [1].
As for `c1ccc(-c2nccn2-c2ccnc(Nc3ccncc3)n2)cc1`, the IC50 in [1] was 273 nM.
`Cc1cc(C)cc(Nc2nccc(-n3ccnc3-c3ccccc3)n2)c1`: in [11], the Vd is 1.11 L/kg. The same compound gave a half-life in [12] of 42.6 min. The compound also displayed a clearance in [13] of 30.1 mL/min/kg. In addition, the logP in series [14] amounted to 3.74. Further, the IC50 in series [3] came to 19 nM; in series [1] it was 6 nM. Besides, the Selectivity in series [4] turned out to be 606; in series [5] it was 261; in [6] it was 30; in series [7], 5; in series [8], 6; in series [9], 10.
Consider `CC(=O)N1CCN(Cc2cc(C)cc(Nc3nccc(-n4ccnc4-c4ccccc4)n3)c2)CC1`, for which the values for the IC50 in series [2] and in [1] were 396 nM and 32 nM, respectively.
As for `COc1ccc(Nc2nccc(-n3ccnc3-c3ccccc3)n2)cc1`, in series [1], the IC50 turned out to be 392 nM.
In series [1], `COc1ccccc1Nc1nccc(-n2ccnc2-c2ccccc2)n1` showed an IC50 of 289 nM.
On to `Cc1ccc(Nc2nccc(-n3ccnc3-c3ccccc3)n2)cc1`, for which the midpoint of inhibition in series [1], the IC50, lay at 279 nM.
As to `c1ccc(-c2nccn2-c2ccnc(Nc3cccnc3)n2)cc1`, the IC50 in [1] was found to be 340 nM.
Take `Cc1cc(CO)cc(Nc2nccc(-n3ccnc3-c3ccccc3)n2)c1`: the IC50 came out at 23 nM in series [2] and 9 nM in [15].
As for `Cc1cc(C)cc(Nc2cc(-n3ccnc3-c3ccccc3)ccn2)c1`, the IC50 in series [1] was determined as 892 nM.
In [1], `[O-][n+]1cccc(Nc2nccc(-n3ccnc3-c3ccccc3)n2)c1` had an IC50 of 3570 nM.

The term IC50 denotes the concentration that inhibits the measured activity by half. The low end stands for inhibition by little substance, the high end for a need for much substance. What is called inhibition is the drop in the measured response relative to a control, in per cent. What is called half-life is the time needed for the level to fall by half in the phase considered. Read a high half-life as slow decline. Usually clearance stands for a measure of how efficiently the substance is removed, as volume per time. Low values mean a low capacity for elimination, high ones a high capacity for elimination. The term logP denotes the decadic logarithm of the partition coefficient of the neutral form, usually between octanol and water.
